# Experimental data from PubChem BioAssay AID463210 (The Scripps Research Institute Molecular Screening Center, 2010).
# The whole screen tested about 330,000 compounds, of which about 300 (0.091%) were called active.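 Rule for the calls: active = percent activation above the screen-wide mean plus 3 SD (cut at about 25% in these data); inactive = the rest.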 For the sample, actives were picked, then their nearest neighbours and some compounds at random.
# Molecular target: Caspase-7 (Homo sapiens) (UniProt P55210)
# Assay: activation of procaspase-7 enzyme – biochemical, absorbance, HTS, human, counter-screen for procaspase-3 activator project, primary screen (AID 463210)
# Conditions: recombinant procaspase-7, Ac-DEVD-pNA absorbance 405 nm; at 8.5 µM; stronger effect = higher value; D23A/D198A/D206A triple mutant, cannot self-cleave; scale: DMSO 0, 5 µM enzyme 100
# Summary of the method: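 System: Uncleavable procaspase-7 mutant enzyme; Amount: 2 µM procaspase-7 mutant as dispensed; Schedule: 1 h compound preincubation, 2 h substrate cleavage, 25 °C; Measured by: 405 nm absorbance of p-nitroaniline; Evaluation: percent activation from buffer-corrected 0–120 min absorbance change; Control set: low DMSO alone, high DMSO plus 5 µM PC-7.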
# Chain of Caspase-7 (Homo sapiens) (P55210 whole entry D23A/D198A/D206A): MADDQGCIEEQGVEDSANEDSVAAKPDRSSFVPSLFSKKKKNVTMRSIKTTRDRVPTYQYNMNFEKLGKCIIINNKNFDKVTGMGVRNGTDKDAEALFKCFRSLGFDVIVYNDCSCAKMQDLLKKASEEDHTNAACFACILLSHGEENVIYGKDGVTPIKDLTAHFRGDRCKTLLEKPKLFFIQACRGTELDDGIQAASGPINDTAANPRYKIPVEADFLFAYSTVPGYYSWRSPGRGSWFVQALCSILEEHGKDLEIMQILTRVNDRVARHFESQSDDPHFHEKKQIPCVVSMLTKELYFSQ
row,SMILES,activation
1,Cc1cc(Cl)c2oc(C(=O)N3CCC(O)(c4ccccc4)CC3)c(C)c2c1,-0.4% (inactive)
2,NS(=O)(=O)c1ccc(CCNC(=O)COC(=O)COc2cccc(C(F)(F)F)c2)cc1,-7.58% (inactive)
3,COc1ccc(C2(C)ON(c3ccccc3C(F)(F)F)C2=O)cc1 (stereo not given),2.15% (inactive)
4,Cc1cccc(-n2c(SCC(=O)Nc3cccc(S(=O)(=O)NC4=NCCCCC4)c3)nc3ccccc3c2=O)c1C,-0.51% (inactive)
5,O=C(COc1cccc2c1CCNC2=O)NC1CCCCC1,-3.37% (inactive)
6,O=C1OCCN1C(=O)[C@H]1[C@H](c2ccccc2)C(c2ccc(F)cc2)=NN1c1ccccc1,-10.3% (inactive)
7,Nc1ncnc(Nc2cccc(Cl)c2Cl)n1,1.33% (inactive)
8,COc1ccc(Nc2ncnc3sc(-c4ccccc4)cc23)c(OC)c1,47.3% (active)
9,CCOC(=O)N1CCN(C(=O)c2ccccc2SCC(=O)NCC2CCCCC2)CC1,-1.95% (inactive)
10,CC(C)C1Nc2c(C(=O)O)cccc2C(Nc2ccccc2C(=O)O)C1(C)C (stereo not given),-0.22% (inactive)
11,CC(C)C(=O)N1CCN(c2nc(-c3ccccc3)c3c(c2C#N)CC(C)(C)OC3)CC1,12.1% (inactive)
12,CCOc1cc(C(=O)N2CCc3cc(OC)c(OC)cc3C2)ccc1OC(F)F,10.5% (inactive)
13,C=CCN(c1ccccc1C(=O)NCC(=O)OCC)S(=O)(=O)c1ccc(C)cc1,4.75% (inactive)
14,Cc1ccc2c(C)c(C(=O)N3CCN(c4ccncc4)CC3)oc2c1C,0% (inactive)
15,COc1ccccc1CNC(=O)CN1CCC(n2cnc3cc(F)ccc32)CC1,-8.61% (inactive)
16,O=C(NC1CCc2ccccc21)C12CN(Cc3ccccc3)CC1C(c1cccc([N+](=O)[O-])c1)=NO2 (stereo not given),7.39% (inactive)
17,COc1cccc2cc(C(C)N(CCCN3CCOCC3)C(=O)Nc3ccc(Cl)cc3)oc12 (stereo not given),3.94% (inactive)
18,Cn1c(CCCOc2ccc(Cl)cc2Cl)n[nH]c1=S,-19.3% (inactive)
19,CC(C)C(c1nnnn1C(C)(C)C)N1CCN(Cc2cccnc2)CC1 (stereo not given),-6.66% (inactive)
20,COc1ccccc1N1CCN(C(=O)c2cn(-c3ccccc3)nc2-c2cccnc2)CC1,6.33% (inactive)
21,COc1ccc(OCc2cc(C(=O)N3CCCC3)no2)c2ccccc12,-1.07% (inactive)
22,CCc1c(C)c2ccc(OC3CCCCC3=O)cc2oc1=O (stereo not given),4.02% (inactive)
23,COc1ccc(CNC(=O)COC(=O)CCS(=O)(=O)c2ccc(C)cc2)cc1OC,6.34% (inactive)

row,SMILES,activation
1,O=c1cc(CN2CCN(S(=O)(=O)/C=C/c3ccccc3)CC2)c2ccc(O)cc2o1,17.5% (inactive)
2,CCN(C(=O)COC(=O)c1ccc(COc2ccc3c(C)cc(=O)oc3c2)cc1)C1CCS(=O)(=O)C1 (stereo not given),11% (inactive)
3,CCN(CC)c1ccc(C(=O)Nn2c(C)nc3ccccc3c2=O)cc1,-1.52% (inactive)
4,COc1ccccc1N1N=C(c2cccs2)CC1c1ccccc1 (stereo not given),-22.6% (inactive)
5,C=CCN1CN(S(=O)(=O)c2ccc(OC)cc2)c2nc3ccccc3nc21,10.1% (inactive)
6,CC(=O)c1ccc(OC(=O)N2CCOCC2)cc1,-1.27% (inactive)
7,O=C(NCCCO)/C(=C\C=C\c1ccccc1)NC(=O)c1ccccc1Cl,0.01% (inactive)
8,CCCCn1c(-c2cccc(C)c2)nc2cc3[nH]c(=O)c(C(C)C)nc3cc21,11.3% (inactive)
9,CCCCCc1nnc(NC(=O)c2ccc(=O)n(C)n2)s1,9.59% (inactive)
10,C/C(=N/NC(=O)CSc1ccccn1)c1ccc([N+](=O)[O-])cc1,1.61% (inactive)
11,CCn1c(N)c(Br)c(=O)[nH]c1=O,12.7% (inactive)
12,CCOC(=O)/C=C/c1ccc(C(F)(F)F)cc1S(=O)(=O)NC(C)(C)C,2.37% (inactive)
13,COc1ccc(CSc2nc(N3CCOCC3)c3c(c2C#N)CC(C)(C)OC3)cc1,-0.56% (inactive)
14,CCOC(=O)C1CCN(C(=O)COC(=O)C2CCN(S(=O)(=O)c3ccc4c(c3)OCCO4)CC2)CC1,2.16% (inactive)
15,Cc1nc(SCC(=O)N2CCc3ccccc3C2)c2c(C)c(C)sc2n1,18.1% (inactive)
16,COc1ccc2sc(-c3ccc(S(C)(=O)=O)cc3)c(-c3ccc(C(N)=O)cc3)c2c1,-9.45% (inactive)
17,O=C(NCCc1ccco1)c1ccc(OCc2cn3ccccc3n2)cc1,15.8% (inactive)
18,COc1ccc(Nc2ncnc3ccc(Br)cc23)c(OC)c1,-0.33% (inactive)
19,CCN(CCNC(=O)C1=C(C)C(=O)OC12CCC(C)CC2)c1ccccc1 (stereo not given),-6.83% (inactive)
20,CCOC(=O)C1(CCOC)CCN(Cc2cc3ccccc3s2)CC1,31.9% (active)
21,CON(C)S(=O)(=O)c1ccc2c(c1)NC(=O)C1CCCN21 (stereo not given),-0.92% (inactive)
22,O=C(c1cn(-c2ccccc2)nc1-c1cccnc1)N1CCN(S(=O)(=O)c2ccccc2F)CC1,11.3% (inactive)
23,COc1ccc(/C=N/Nc2nc3ccccc3c(=O)[nH]2)cc1,28.9% (active)

row,SMILES,activation
1,Cc1csc(/N=C/N(C)C)c1C#N,-2.59% (inactive)
2,CCCCCCCC[n+]1cccc(C(=O)N2c3c(nc(N)[nH]c3=O)NC(C)C2C)c1 (stereo not given),-2.79% (inactive)
3,CC(C(=O)NCCc1ccc(S(N)(=O)=O)cc1)N1C(=O)CC(C)(C)Sc2ccccc21 (stereo not given),-4.12% (inactive)
4,CCOC(=O)N1CCN(Cc2nnc(-c3ccccc3Cl)o2)CC1,-1.71% (inactive)
5,CCN(CC)c1ccc2oc(=O)c(C)nc2c1,40.2% (active)
6,CC(C)C[C@@H](COc1ccccc1)N1CCN(CC(C)C)CCC1=O,-4.75% (inactive)
7,COc1cccc(CNC(=O)CN(C)S(=O)(=O)c2ccc3c(c2)c(=O)n(C)c(=O)n3C)c1,3.47% (inactive)
8,COc1ccc(NC(=O)c2cccc3c2C(=O)N(CC2CCCO2)C3)cc1OC (stereo not given),9.62% (inactive)
9,CCNS(=O)(=O)c1ccc(NC(=O)c2cncc(Br)c2)cc1,3.96% (inactive)
10,COc1ccc(-c2onc3ccc(C(C)=O)cc23)cc1,68.7% (active)
11,CCOC(=O)CN1C(=O)C(=O)c2cc(C)ccc21,3.45% (inactive)
12,COc1cccc(C(=O)n2ccc(-c3cccs3)n2)c1,7.3% (inactive)
13,CCc1nnc(NC(=O)[C@@H](NC(=O)c2cccc(C)c2)C(C)C)s1,-9.68% (inactive)
14,CCCCNS(=O)(=O)c1ccc2nc(SCC(=O)Nc3cc(C)cc(C)c3)[nH]c2c1,7.82% (inactive)
15,CC(C)(C)c1ccc(/C=C2\Oc3c(ccc(O)c3CN3CCN(CCO)CC3)C2=O)cc1,-5.14% (inactive)
16,COc1ccccc1N=Cc1c(O)c2ccccc2oc1=O,50.8% (active)
17,O=C1OCCN1C(=O)[C@H]1[C@H](c2ccc(F)cc2)C(c2ccccc2)=NN1c1ccc(Br)cc1,28.9% (active)
18,CC(=O)Nc1ccc(NS(=O)(=O)c2cc(C)sc2C)cc1,4.24% (inactive)
19,COc1ccccc1N1CCN(C(=O)c2ccc(NC3=NC4CS(=O)(=O)CC4S3)cc2)CC1 (stereo not given),5.2% (inactive)
20,O=S(=O)(Cc1noc(-c2ccc(OC(F)(F)F)cc2)n1)c1ccc(F)cc1,10.7% (inactive)
21,COc1ccc(-n2cc(CNC3CCOCC3)c(-c3cccc(F)c3)n2)cc1,-1.78% (inactive)
22,CCOc1cc(C(=O)Nc2c(C)ccc3nsnc23)cc(OCC)c1OCC,-0.81% (inactive)
23,COc1ccc2sc(-c3ccc(S(C)(=O)=O)cc3)c(C#Cc3cncn3C)c2c1,32.4% (active)

row,SMILES,activation
1,O=S(=O)(Oc1ccccc1C(=S)N1CCOCC1)c1ccc(Cl)cc1,5.11% (inactive)
2,COc1ccc(N2CCN(S(=O)(=O)c3cc4c5c(c3)C(C)C(=O)N5CCC4)CC2)cc1 (stereo not given),4.7% (inactive)
3,COc1ccc2c(c1)C(NS(=O)(=O)OCC(Cl)(Cl)Cl)CCC2 (stereo not given),-4.56% (inactive)
4,Cc1ccc(CSCCNC(=O)CN(c2ccc(F)cc2)S(C)(=O)=O)cc1,-2.84% (inactive)
5,O=c1cc(CO)oc(C(Nc2cccc(C(F)(F)F)c2)c2ccccn2)c1O (stereo not given),-8.69% (inactive)
6,COC(=O)Cc1c(C)c2ccc(OCC(=O)NCc3ccc4c(c3)OCO4)cc2oc1=O,13.2% (inactive)
7,COc1ccc(/C=N/Nc2ccccc2C(=O)O)cc1,-19.5% (inactive)
8,CCOC(=O)c1cccc(NC(=O)c2ccc(F)cc2F)c1,-3.97% (inactive)
9,CN(C(=O)CCNC(=O)Cn1ccc2ccccc2c1=O)c1ccc(Br)cc1,4.82% (inactive)
10,Cc1ccc(S(=O)(=O)N2CCC(C(=O)N[C@@H](C)C(=O)NCc3ccco3)CC2)cc1,-5.6% (inactive)
11,COc1ccc(CCNC(=O)CN2C(=O)COc3ccc(S(=O)(=O)N4CCCC4)cc32)cc1OC,-1.51% (inactive)
12,O=C(NCCN1CCOC1=O)C1CCC(=O)N(CCc2ccc(Cl)cc2)C1 (stereo not given),-3.88% (inactive)
13,O=C(Cc1ccccc1F)NC1CCSc2ccccc21 (stereo not given),-1.51% (inactive)
14,CCCCS(=O)c1snnc1C (stereo not given),-3.16% (inactive)
15,CCOC(=O)C1(CCOC)CCN(Cc2ccc(C(=O)OC)cc2)CC1,1.4% (inactive)
16,CCCn1c(C)cc(/C=C(\C#N)C(=O)OCC(=O)N(C)c2c(N)n(Cc3ccccc3)c(=O)[nH]c2=O)c1C,-1.74% (inactive)
17,COc1cc(N=Cc2c(O)c3ccccc3oc2=O)c(OC)cc1Cl,14.3% (inactive)
18,O=C(NC1CCCC1)C(NS(=O)(=O)c1ccc(Br)s1)c1ccccc1 (stereo not given),-4.82% (inactive)
19,Cn1nc(C(F)(F)F)c(-c2ccc(F)cc2)c1NC(=O)CSCC(=O)O,3.17% (inactive)
20,Cc1cc(C)c(S(=O)(=O)NCC2CCC(C(=O)NCc3ccc4c(c3)OCO4)CC2)c(C)c1 (stereo not given),10.5% (inactive)
21,CN=C1SC(CC(=O)Nc2ccc(C(=O)O)cc2)C(=O)N1C (stereo not given),1.33% (inactive)
